High-throughput results (PubChem)
rRNA inh HTS: reduced GFP signal of wild-type E. coli, primary screen, bacterial rRNA inhibitor project, GFP/RFP fluorescence, OD600, single point; E. coli WT GFP vs humanized-ribosome RFP mutants, 24 h; hits give low values; DMSO median 0, no signal -100; GFP signal change (wild-type ribosome), % (concentration not given with the values); 350,000 compounds, 1.6% hits; AID 720706, 2013;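 active = significant combined selectivity score with lowered wild-type GFP, culture density cut under 30%, mutant RFP and density less affected; inactive = any of these conditions unmet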
Vif imaging: HIV Vif self-association inhibitors, primary screen, imaging, HEK293T, single point; HEK293T cells, Vif self-association by quenched fluorescence, 24 h; inhibition, % at 7.49 µM; 340,000 compounds, 0.35% hits; in the data active = inhibition above about 50%, passing the limit was not always enough
PglD inh: C. jejuni PglD acetyltransferase inhibitors, primary screen, biochemical, DTNB colorimetric, single point | UDP-N-acetylbacillosamine N-acetyltransferase PglD (Campylobacter jejuni) | purified PglD enzyme, DTNB colorimetric CoA detection | 360,000 compounds, 0.098% hits | inhibition, % at 12.5 µM | AID 602405, 2012; in the data active = inhibition above about 16%, passing the limit was not always enough
FGF22 binding: binders of human FGF22 protein, primary screen, FGF22 synaptogenesis inhibitor project, biophysical, thermal shift, single point; Fibroblast growth factor 22 (Homo sapiens), Q9HCT0; recombinant FGF22 thermal shift, SYPRO orange fluorescence; percent of sucrose octasulfate shift, DMSO zero; activity (Tm shift, normalised), % at 9.99 µM; 340,000 compounds, 1.5% hits; AID 651658, 2012;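 active = mean Tm shift, scaled 0 neutral to 100 positive control, at about 1.3% or above, every replicate too, limit read from the data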
Target sequence (Q9HCT0 whole entry, looked up): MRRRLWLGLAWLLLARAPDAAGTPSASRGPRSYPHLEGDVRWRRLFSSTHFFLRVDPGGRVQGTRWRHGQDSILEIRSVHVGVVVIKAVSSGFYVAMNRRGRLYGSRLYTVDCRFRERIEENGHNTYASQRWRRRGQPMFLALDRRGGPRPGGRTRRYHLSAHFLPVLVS
PGC1a acetyl inh: inhibitors of PGC1a acetylation signal, primary screen, cell-based, U2OS, AlphaScreen, inhibitor mode. 350,000 compounds, 0.17% hits. inhibition, % at 15.6 µM. AlphaScreen anti-acetyl-lysine; with virally co-expressed GCN5 acetyltransferase;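 active = every replicate shows inhibition of at least 40%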
Cneo AK release: Cryptococcus neoformans cell lysis inducers, primary screen, AK release luminescence, single concentration; C. neoformans lysis, adenylate kinase release luminescence, 4 h; normalised: neutral wells 0, clomiphene wells 100; 360,000 compounds, 0.2% hits; lysis activity, % at 15 µM;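 active = mean lysis activity across replicates of at least 80%, whatever share of replicates individually reach that level; inactive = mean lysis activity below 80%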
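Test system: log-phase Cryptococcus neoformans yeast cells; Quantity: yeast cell density of 5 × 10^6 cells/mL; Buffer or medium: YPD; Doses: single compound concentration per well; Timing: 4 h at 37 °C static, read 1 h later; Measured by: AK luminescence; Read-out basis: lysis from increased AK signal; Control set: Clomiphene as positive control.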
Of the large screens only hits and unclear results are named; the others gave an inactive call. Most compounds without a hit are left out; they make up all but 2.9% or so of the library.

COc1ccccc1CCC(=O)Nc1ccc(C)cc1Cl	FGF22 binding 43 (no result: PglD inh, PGC1a acetyl inh, Cneo AK release)
CC(C)Nc1c(N)c(=O)oc2ccccc12	Vif imaging 59 (no result: rRNA inh HTS, FGF22 binding)
CN(C)CCNC(=S)Nc1ccccc1Cl	Vif imaging 64.9 (no result: PGC1a acetyl inh)
Cc1cc(=O)[nH]c(SCC(=O)NC(C)C2CC3CCC2C3)c1C#N (stereo not given)	FGF22 binding 44 (no result: PglD inh, PGC1a acetyl inh, Cneo AK release)
CO[C@@H]1CN(C)C(=O)c2ccc(NC(=O)Nc3cc(F)ccc3F)cc2OC[C@@H](C)N(C(=O)c2cnccn2)C[C@H]1C	none (no result: Vif imaging)
O=C(COc1ccc(Cl)cc1)NCc1nnc(SCC(=O)N2CCCCC2)o1	none (no result: rRNA inh HTS, FGF22 binding)
C[C@H]1CN([C@@H](C)CO)C(=O)c2cc(NC(=O)Nc3ccc4c(c3)OCO4)ccc2O[C@H]1CN(C)C(=O)NC1CCCCC1	none (no result: Vif imaging)
CCN(CC)S(=O)(=O)c1ccc(N/N=C/c2ccc(O)cc2)nc1	none (no result: PglD inh, Cneo AK release)
CCN(CC)CCNS(=O)(=O)c1ccc(Cl)cc1	none (no result: rRNA inh HTS, FGF22 binding)
C[C@@H]1CN([C@@H](C)CO)C(=O)c2cccc(NC(=O)c3cnccn3)c2O[C@H]1CN(C)Cc1ccc(C(=O)Nc2ccccc2N)cc1	none (no result: Vif imaging)
COC(=O)c1ccc(OC)c(OC2CCCC2)c1	PGC1a acetyl inh 89.1 (no result: PglD inh, Cneo AK release)
O=C(COc1ccc2c(c1)CCC2)NCc1ccc(Cl)cc1	rRNA inh HTS -30 (no result: PGC1a acetyl inh)
C[C@H]1CN([C@@H](C)CO)C(=O)c2cccc(NC(=O)c3ccncc3)c2O[C@@H]1CN(C)S(=O)(=O)c1ccc(Cl)cc1	none (no result: Vif imaging)
COCCn1c(-c2ccc(SC)cc2)nc2c1c(=O)[nH]c(=O)n2CC(C)C	none (no result: PGC1a acetyl inh)
C[C@@H]1CN([C@@H](C)CO)C(=O)c2cc(C3=CCCC3)cnc2O[C@@H]1CN(C)C(=O)C1CCOCC1	none (no result: Vif imaging)
NNC(=O)c1ccc2nc(-c3ccc(Br)cc3)cn2c1	rRNA inh HTS -28.2 (no result: PglD inh, Cneo AK release)
Cc1cc(=O)c2ccccc2n1Cc1ccccc1	rRNA inh HTS -22, FGF22 binding 44 (no result: PglD inh, PGC1a acetyl inh, Cneo AK release)
COc1ccc2c3c([nH]c2c1)[C@H](CO)N(C)CC31CCN(C(=O)NC(C)C)CC1	none (no result: Vif imaging, PglD inh, FGF22 binding, PGC1a acetyl inh, Cneo AK release)
O=C(O)C[C@@H]1CC[C@@H]2[C@H](COC[C@H](O)CN2S(=O)(=O)c2ccc(F)cc2)O1	Cneo AK release 83 (no result: Vif imaging)
CC(=O)N1[C@@H]2Cn3c(ccc(C4=CCCC4)c3=O)[C@H]1[C@@H](C(=O)N[C@H](C)c1ccccc1)[C@@H]2CO	none (no result: Vif imaging, FGF22 binding, PGC1a acetyl inh)
C[C@H](CO)N1C[C@H](C)[C@H](CN(C)C(=O)c2ccccn2)Oc2ncc(-c3ccccc3)cc2C1=O	Cneo AK release 81.2 (no result: Vif imaging)
Cc1nn(C(C)(C)C)c(C)c1/C=N/OC(=O)Nc1ccc(Cl)cc1	rRNA inh HTS -27
O=C(c1ccco1)c1nnn(Cc2ccccc2)c1-c1ccccc1	rRNA inh HTS -36
Cc1ccc(N/C=C(\[N+](=O)[O-])S(=O)(=O)c2ccccc2)cc1	rRNA inh HTS -21.6 (no result: PglD inh, Cneo AK release)
COc1ccc2c3c([nH]c2c1)[C@@H](CO)N(C(=O)c1ccc(F)cc1)CC31CN(C(=O)Nc2ccc(F)cc2)C1	none (no result: Vif imaging, PglD inh, FGF22 binding, PGC1a acetyl inh, Cneo AK release)
CCOCC(=O)OCC(=O)Nc1cc(OC)c([N+](=O)[O-])cc1C	none (no result: PglD inh, Cneo AK release)
CCOc1ccc(OCc2cccc(C(=O)N3CCCC3)c2)cc1	Vif imaging 53 (no result: FGF22 binding)
COc1cccc(/C=N/NC(=O)CNC(=O)C2COc3ccccc3O2)c1O (stereo not given)	rRNA inh HTS -20 (no result: PglD inh, PGC1a acetyl inh, Cneo AK release)
COc1ccc(C(=O)Nc2ccc(NC(C)=O)cc2)cc1S(=O)(=O)N1CCCC1	rRNA inh HTS -33
Cn1c(C(C(=O)NCC2CCCO2)N(CCc2ccccc2)C(=O)Cn2nnc3ccccc32)nc2ccccc21 (stereo not given)	rRNA inh HTS -22
CCc1ccccc1NC(=O)CCN1C(=O)C2C3CCC(C3)C2C1=O (stereo not given)	FGF22 binding 43.8 (no result: PglD inh, PGC1a acetyl inh, Cneo AK release)
COc1ccc(CCNc2nc3ccccc3n3nnnc23)cc1OC	none (no result: Vif imaging)
